Test results from ChEMBL document CHEMBL1131094, “Classical/nonclassical hybrid cannabinoids: southern aliphatic chain-functionalized C-6beta methyl, ethyl, and propyl analogues” (J Med Chem, 1998).
pKi: −log10 of the molar value.

Tests used:
Cannabinoid receptor 1 = Cannabinoid receptor 1 (Rattus norvegicus, UniProt P20272); experiment: Binding affinity to Cannabinoid receptor 1 from rat forebrain synaptosomal membranes was measured using [3H]CP-55940 as radioligand
Procedure, shortened: (§1)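 Filtration displacement assay: 40 µg membrane protein (rat forebrain synaptosomes for CB1, mouse spleen for CB2) incubated 1 h at 30 °C with 0.76 nM [3H]CP-55,940 and varied test concentrations. Nonspecific binding defined by 100 nM unlabeled CP-55,940. Specific binding normalized 0–100%, IC50 fitted with a four-variable equation (max 100, min 0), mean of ≥3 experiments in duplicate, then converted to Ki.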

Cannabinoid receptor 2 = Cannabinoid receptor 2 (Mus musculus, UniProt P47936); experiment: Binding affinity to Cannabinoid receptor 2 from mouse spleen was measured using [3H]CP-55940 as radioligand; format: tissue-based; procedure, shortened: as §1
Sequence of Cannabinoid receptor 2 (P47936 whole entry): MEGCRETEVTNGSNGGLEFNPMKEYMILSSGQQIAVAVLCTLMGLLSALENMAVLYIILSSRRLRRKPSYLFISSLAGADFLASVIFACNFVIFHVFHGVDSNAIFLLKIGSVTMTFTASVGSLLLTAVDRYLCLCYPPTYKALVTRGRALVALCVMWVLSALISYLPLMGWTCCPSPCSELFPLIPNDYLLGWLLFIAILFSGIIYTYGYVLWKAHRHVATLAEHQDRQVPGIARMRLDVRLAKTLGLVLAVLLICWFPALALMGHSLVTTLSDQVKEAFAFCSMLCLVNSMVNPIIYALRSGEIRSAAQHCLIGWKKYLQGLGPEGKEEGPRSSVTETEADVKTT

Sequence of Cannabinoid receptor 1 (P20272 whole entry): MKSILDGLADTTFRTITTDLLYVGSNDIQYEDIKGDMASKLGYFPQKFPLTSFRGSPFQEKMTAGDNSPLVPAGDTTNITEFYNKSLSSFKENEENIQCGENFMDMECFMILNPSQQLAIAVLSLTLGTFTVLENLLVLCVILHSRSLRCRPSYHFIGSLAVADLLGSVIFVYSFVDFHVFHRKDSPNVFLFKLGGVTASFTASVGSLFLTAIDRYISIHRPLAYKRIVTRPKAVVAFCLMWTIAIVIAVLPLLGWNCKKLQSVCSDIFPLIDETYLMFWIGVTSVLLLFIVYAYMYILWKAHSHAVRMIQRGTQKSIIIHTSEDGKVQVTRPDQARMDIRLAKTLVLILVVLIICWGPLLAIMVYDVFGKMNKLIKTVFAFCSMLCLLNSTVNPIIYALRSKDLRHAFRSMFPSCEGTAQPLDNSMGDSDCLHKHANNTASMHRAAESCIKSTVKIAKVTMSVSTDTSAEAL

SMILES: CCCCCCC(C)(C)c1cc(O)c2c(c1)O[C@@](C)(CCCI)[C@@H]1CC[C@@H](CO)C[C@@H]21
- pKi (Cannabinoid receptor 1): 8.66
- pKi (Cannabinoid receptor 2): 8.37

SMILES: CCCCCCC(C)(C)c1cc(O)c2c(c1)O[C@@](C)(CCO)[C@@H]1CC[C@@H](CO)C[C@@H]21
- pKi (Cannabinoid receptor 1): 8.55
- pKi (Cannabinoid receptor 2): 8.64

SMILES: CCCCCCC(C)(C)c1cc(O)c2c(c1)O[C@@](C)(CCI)[C@@H]1CC[C@@H](CO)C[C@@H]21
- pKi (Cannabinoid receptor 1): 7.39
- pKi (Cannabinoid receptor 2): 8.01

SMILES: CCCCCCC(C)(C)c1cc(O)c2c(c1)O[C@@](C)(CC)[C@@H]1CC[C@@H](CO)C[C@@H]21
- pKi (Cannabinoid receptor 1): 7.95
- pKi (Cannabinoid receptor 2): 7.67

SMILES: CCCCCCC(C)(C)c1cc(O)c2c(c1)O[C@@](C)(CO)[C@@H]1CC[C@@H](CO)C[C@@H]21
- pKi (Cannabinoid receptor 1): 8.72
- pKi (Cannabinoid receptor 2): 8.85

SMILES: CCCCCCC(C)(C)c1cc(O)c2c(c1)O[C@@](C)(CCCO)[C@@H]1CC[C@@H](CO)C[C@@H]21
- pKi (Cannabinoid receptor 1): 8.66
- pKi (Cannabinoid receptor 2): 8.47

SMILES: CCCCCCC(C)(C)c1cc(O)c2c(c1)O[C@@](C)(CCC)[C@@H]1CC[C@@H](CO)C[C@@H]21
- pKi (Cannabinoid receptor 1): 7.84
- pKi (Cannabinoid receptor 2): 7.41

SMILES: CCCCCCC(C)(C)c1cc(O)c2c(c1)OC(C)(C)[C@@H]1CC[C@@H](CO)C[C@@H]21
- pKi (Cannabinoid receptor 1): 8.64
- pKi (Cannabinoid receptor 2): 8.64
